Measured values: ChEMBL document CHEMBL1132412, “Antagonists of the platelet P2T receptor: a novel approach to antithrombotic therapy” (J Med Chem, 1999)

How the values were obtained:
[1] = Platelet P2T receptor antagonist activity in human platelet assay; format: functional
Procedure, shortened: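 Human washed platelets in modified Tyrode buffer, stimulated to aggregate with ADP; aggregation followed turbidimetrically. Inhibition measured across a concentration range, pIC50 calculated from the concentration-response. Mean of four determinations (nine for one compound).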

Rattus norvegicus = species: Rattus norvegicus; test: Recovery of ADP-induced platelet aggregation 20 minutes post dose. mean of four determinations and spread of results; format: functional
Procedure, shortened: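 Anesthetized rat; ADP-induced platelet aggregation measured 20 min after dosing to gauge recovery of aggregation (functional kinetics). Mean of four determinations, with spread of results.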

Row | Structure (SMILES) | Log IC50 [1] | Recovery of ADP-induced platelet aggregation (Rattus norvegicus) [%]
1 | Nc1ncnc2c1ncn2[C@@H]1O[C@H](COP(=O)(O)OP(=O)(O)C(Cl)(Cl)P(=O)(O)O)[C@@H](O)[C@H]1O | -3.5 | 
2 | CCSc1nc(N)c2ncn([C@@H]3O[C@H](COP(=O)(O)OP(=O)(O)C(Cl)(Cl)P(=O)(O)O)[C@@H](O)[C@H]3O)c2n1 | -6.53 | 
3 | Nc1ncnc2c1ncn2[C@@H]1O[C@H](COP(=O)(O)OP(=O)(O)C(F)(F)P(=O)(O)O)[C@@H](O)[C@H]1O | -3.5 | 
4 | CCCSc1nc(NCCSC)c2ncn([C@@H]3O[C@H](COP(=O)(O)OP(=O)(O)C(Cl)(Cl)P(=O)(O)O)[C@@H](O)[C@H]3O)c2n1 | -9.42 | 33
5 | Nc1nc(SCCC(F)(F)F)nc2c1ncn2[C@@H]1O[C@H](COP(=O)(O)OP(=O)(O)C(Cl)(Cl)P(=O)(O)O)[C@@H](O)[C@H]1O | -8.87 | 
6 | CCCSc1nc(N)c2ncn([C@@H]3O[C@H](COP(=O)(O)OP(=O)(O)C(Cl)(Cl)P(=O)(O)O)[C@@H](O)[C@H]3O)c2n1 | -8.6 | 93

Continued, in another order:

Row | Log IC50 [1] | Structure (SMILES) | Recovery of ADP-induced platelet aggregation (Rattus norvegicus) [%]
7 | -8.16 | CCCSc1nc(N)c2ncn([C@@H]3O[C@H](COP(=O)(O)OP(=O)(O)C(F)(F)P(=O)(O)O)[C@@H](O)[C@H]3O)c2n1 | 
8 | -9.48 | CCCSc1nc(NCC(F)(F)F)c2ncn([C@@H]3O[C@H](COP(=O)(O)OP(=O)(O)C(Cl)(Cl)P(=O)(O)O)[C@@H](O)[C@H]3O)c2n1 | 10
9 | -8.02 | COCCNc1nc(SCCC(F)(F)F)nc2c1ncn2[C@@H]1O[C@H](COP(=O)(O)OP(=O)(O)C(Cl)(Cl)P(=O)(O)O)[C@@H](O)[C@H]1O | 64
10 | -9.14 | O=P(O)(OC[C@H]1O[C@@H](n2cnc3c(NCC(F)(F)F)nc(SCCC(F)(F)F)nc32)[C@H](O)[C@@H]1O)OP(=O)(O)C(Cl)(Cl)P(=O)(O)O | 6
11 | -7.81 | CCCSc1nc(NCCOC)c2ncn([C@@H]3O[C@H](COP(=O)(O)OP(=O)(O)C(Cl)(Cl)P(=O)(O)O)[C@@H](O)[C@H]3O)c2n1 | 48
12 | -9.35 | CSCCNc1nc(SCCC(F)(F)F)nc2c1ncn2[C@@H]1O[C@H](COP(=O)(O)OP(=O)(O)C(Cl)(Cl)P(=O)(O)O)[C@@H](O)[C@H]1O [CANGRELOR] | 79
